The subject of test [1] is Blood. The test is described as follows: Antiinflammatory activity in human whole blood assessed as inhibition of LPS-induced TNFalpha production after 6 hrs. It is filed as functional, tissue-based. The gist of the method: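 Human whole blood was stimulated with LPS, and TNFα production was measured. % inhibition was plotted against log test concentration, and IC50 came from a least-squares linear regression. 95% confidence intervals were calculated by Fieller's theorem. Values are mean and S.D. of three to four determinations.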

The subject of test [2] is Mus musculus. Briefly: Antiinflammatory activity in po dosed mouse assessed as inhibition of LPS-induced TNFalpha production administered 30 mins before LPS challenge measured after 1 hr by ELISA. It is filed as functional. The settings on record: read-out: ID50 (the source's name). The gist of the method:
(§1)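 LPS-induced TNFα production was measured in mice, with N = 5. Activity is reported either as ID50 or as % inhibition at a single 20 mg/kg dose.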

The test system of test [3] is Mus musculus. The test is described as follows: Antiinflammatory activity in mouse assessed as inhibition of LPS-induced TNFalpha production at 20 mg/kg, po administered 30 mins before LPS challenge measured after 1 hr by ELISA. It is filed as functional. The gist of the method: as §1
For test [4], the species on record is Mus musculus. The test is described as follows: Selectivity ratio of compound ID50 to 4-(2-(4-fluorophenyl)-4-(1,2,3,6-tetrahydropyridin-4-yl)-1H-pyrrol-3-yl)pyridine ID50 for antiinflammatory activity in mouse. It is filed as functional.
Test [5] relates to Blood. The test is described as follows: Antiinflammatory activity in human whole blood assessed as inhibition of LPS-induced TNFalpha production at 10 uM after 6 hrs. It is filed as functional. The method in brief: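 Human whole blood was stimulated with LPS, and inhibition of TNFα production was measured at a single test concentration of 10 μM. Values are mean and S.D. of three to four determinations.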

Turning to `CC1C=C(c2c[nH]c(-c3ccc(F)cc3)c2-c2ccncc2)CCN1` (configuration not stated), the IC50 (usually the concentration needed to halve the response being measured) in test [1] came to 710 nM. In test [2], the ED50 turned out to be 2.29 mg/kg. With `CC(C)N1CC=C(c2c[nH]c(-c3ccc(F)cc3)c2-c2ccncc2)CC1`, the IC50 in test [1] turned out to be 980 nM. Besides, the ED50 in test [2] came to 6.18 mg/kg.

As for `Fc1ccc(-c2[nH]cc(C3=CCN(Cc4ccccc4)CC3)c2-c2ccncc2)cc1`, the IC50 in test [1] was above 30000 nM. For the compound `CCCCCCCCN1CC=C(c2c[nH]c(-c3ccc(F)cc3)c2-c2ccncc2)CC1`, the inhibition in vivo (as a rule, the share of the control response that was lost under treatment) at 20 mg/kg in test [3] was determined as 45%. The IC50 in test [1] was 1380 nM. Consider `CCCN1CCC(c2c[nH]c(-c3ccc(F)cc3)c2-c2ccncc2)=CC1C` (configuration not stated), for which, in test [1], the IC50 came to 440 nM. In test [2], the ED50 was 2.79 mg/kg. With `CCCN1CC=C(c2c[nH]c(-c3ccc(F)cc3)c2-c2ccncc2)CC1`, in test [1], the IC50 worked out at 520 nM. Moreover, in test [2], the ED50 was 6.75 mg/kg.

With `CN1CC=C(c2c[nH]c(-c3ccc(F)cc3)c2-c2ccncc2)CC1`, the IC50 in test [1] is 3960 nM. Moreover, in test [2], the ED50 worked out at 2.89 mg/kg. The Ratio in test [4] is given as above 2.

For the compound `CC(C)(C)N1CC=C(c2c[nH]c(-c3ccc(F)cc3)c2-c2ccncc2)CC1`, the half-inhibitory concentration (IC50) in test [1] is above 10000 nM. On to `CC1CC(c2c[nH]c(-c3ccc(F)cc3)c2-c2ccncc2)=CCN1C` (configuration not stated), for which the half-maximal inhibitory concentration (IC50) in test [1] was determined as 1280 nM. In test [2], the ED50 stood at 2.73 mg/kg. As for `CCN1CCC(c2c[nH]c(-c3ccc(F)cc3)c2-c2ccncc2)=CC1C` (configuration not stated), the IC50 in test [1] worked out at 1610 nM. Moreover, in test [2], the ED50 is 5.28 mg/kg. For `CCN1CC=C(c2c[nH]c(-c3ccc(F)cc3)c2-c2ccncc2)CC1`, in test [1], the IC50 turned out to be 1210 nM. For the same compound, in test [2], the ED50 came out at 6.67 mg/kg.

On to `CN1C(C)(C)C=C(c2c[nH]c(-c3ccc(F)cc3)c2-c2ccncc2)CC1(C)C`, for which, in test [1], the IC50 turned out to be 8440 nM. The ED50 in test [2] turned out to be 7.27 mg/kg. For `CC1C=C(c2c[nH]c(-c3ccc(F)cc3)c2-c2ccncc2)CCN1C` (configuration not stated) the same measures were 630 nM and 1.42 mg/kg. Take `C=CCC1C=C(c2c[nH]c(-c3ccc(F)cc3)c2-c2ccncc2)CCN1C` (configuration not stated): in test [5], the inhibition – broadly, the percentage by which the read-out fell short of the control – at 10 µM is 48.7%. As for `CN1CCC(c2c[nH]c(-c3ccc(F)cc3)c2-c2ccncc2)=CC1Cc1ccccc1` (configuration not stated), in test [5], the inhibition at 10 µM was determined as 30.8%.
